# High-throughput results deposited in PubChem by several laboratories.
# Ecoli WT expand: growth inhibitors of E. coli BW25113 wild type. OD600 absorbance. growth inhibition, % at 100 µM. 98,000 tested, 0.15% active. AID 710;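 active = growth inhibition above about 50% at one test dose, limit read from the data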;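 also: growth measured after 20 h incubation at 37 °C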
# Jurkat viability: reduces viability or proliferation of Jurkat cells; Jurkat E6.1 viability, ATP luminescence, 48 h; inhibition, % at 4 µM; 56,000 tested, 1.2% active; AID 463;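 active = inhibition above the mean inhibition of all tested compounds plus 3 SD, cut at about 28% in these data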
# Lung fibro prol: blocks proliferation of human lung fibroblasts; LL 47 human lung fibroblast viability, ATP luminescence; active compounds read low; viability, % at 10 µM; 85,000 tested, 1.1% active; AID 719;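 active = viability at or below 50% in the single dose screen; inactive = viability above 50%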;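 also: compound exposure lasted 72 h before the ATP readout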
#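 Material: human LL 47 lung fibroblast cells; quantity: 1,150 cells/well; medium: IMEM plus 15% FBS; doses: 0.1% DMSO in all compound wells; timing: overnight attachment after seeding, then 72 h compound exposure at 37 °C; detection: CellTiter-Glo luminescence; measure: % viability of median cell-only signal; controls: cell-only wells, no compound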
# HUVEC inhibit: human endothelial cell proliferation inhibition; HUVEC proliferation, CellTiter-Glo luminescence, 72 h; active compounds read low; viability, % at 10 µM (by protocol); 86,000 tested, 1.1% active;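 active = viability at or below 30%; inactive = viability above 30%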
# tolC growth inh: E. coli tolC mutant growth inhibition; E. coli BW25113 tolC mutant growth, OD615; growth inhibition, % at 10 µM (by protocol); 65,000 tested, 2.2% active;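 active = growth inhibition at or above a cutoff equal to the mean over every tested compound plus 3 SD, cut at about 60% in these data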;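 also: growth measured after 20 h incubation at 37 °C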
#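 Material: E. coli BW25113 ΔtolC::kan, tolC deletion mutant strain. Measure: percent growth inhibition. Schedule: 37 °C, 20 h exposure. Doses: single-point testing at 10 µM. Signal: A615 absorbance measurement. Buffer or medium: kanamycin-containing LB broth (50 µg/mL).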
# H69AR growth 86K: growth inhibitors of human H69AR lung tumor cells; H69AR lung tumor viability, ATP luminescence, 72 h; active compounds read low; viability, % at 10 µM; 85,000 tested, 6% active; AID 598;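 active = viability at or below 40%; inactive = viability above 40%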;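 also: multidrug resistant small cell line overexpressing MRP-1 efflux transporter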
# A number is an active result; 0 = inactive; - = no result shown. An excerpt weighted towards active compounds, which were near 6.4% of everything screened.
SMILES,Ecoli WT expand,Jurkat viability,Lung fibro prol,HUVEC inhibit,tolC growth inh,H69AR growth 86K
COC(=O)c1ccccc1NC(=O)CSCC(=O)Nc1ccccc1OC,0,-,-,-,-,-
CCCCC[n+]1ccn(C2=C([O-])c3ccccc3C(=O)/C2=N\S(=O)(=O)c2ccccc2)c1,0,-,0,11,-,25
Cc1ccc(Cn2ccc(NC(=O)c3cc(-c4ccc5c(c4)OCO5)on3)n2)cc1,0,0,0,0,0,0
CCSCC1COC(c2cccn2Cc2ccc(C)cc2)=N1 (centres undefined),0,0,0,0,61,0
O=C(CS(=O)(=O)Cc1ccccc1)Nc1nc2c(s1)CCCC2,0,0,0,0,0,0
CCCN1C(=O)c2ccccc2NC1c1ccc(OC)cc1O (centres undefined),0,36,0,0,0,0
O=C1C(Cc2ccc(O)cc2)NC(=S)N1c1ccccc1 (centres undefined),0,-,-,-,-,-
COc1ccc(-c2nnc3n2N=C(C)CS3)cc1OC,0,0,0,0,0,0
COc1ccc(Nc2nc(N3CCCC3)c3ccccc3n2)cc1,0,0,20,7.7,76,36
CCOc1ccc2ccccc2c1C(=O)N1CCN(c2ccccc2)CC1,0,85,0,0,0,15
CCCN1C=CC(=C2C(=O)c3ccccc3C2=O)C=C1,0,0,0,0,0,0
C=C(C)[C@H]1CC=C(C)/C(=N/NC(=O)CNc2ccccc2OC)C1,0,-,-,-,-,-
COc1ccc(N2C(=O)CC(Sc3nc(C)c4c(n3)CCCC4)C2=O)cc1 (centres undefined),0,0,0,0,-,25
COC(=O)CCC(=O)Nc1ccc(OC)cc1,0,0,0,0,0,0
COc1ccc(-c2nc3c(Br)c(N)c(Br)cc3o2)cc1,0,-,0,0,0,29.1
O=C(N/N=C/C1CCCCC1)c1ccccn1,0,-,0,0,-,0
O=c1c2ccccc2nc(SCc2nnc(-c3ccccc3)o2)n1-c1ccccc1,-,0,0,0,0,0
C=CCSc1nncn1/N=C/c1ccc(OC)cc1,0,0,-,0,0,0
Cc1cc(NC(=O)CSc2nc(C3CC3)nc3sc(C)c(C)c23)no1,0,-,0,0,-,24
Cc1ccc(SCc2nc3ccccc3n2CC(=O)Nc2ccc(Cl)cc2)cc1,0,-,-,-,-,-
O=C(Cn1nnc(-c2ccccc2NC(=O)c2ccco2)n1)Nc1ccccc1,0,0,0,0,0,22.9
CCCC1CCc2c(sc(NC(=O)c3cccs3)c2C(N)=O)C1 (centres undefined),0,-,0,0,-,0
COC(=O)c1cc2ccsc2n1CC(=O)Nc1ccc(N(C)C)cc1,0,0,0,0,0,0
Cc1onc(-c2ccccc2)c1C(=O)Nc1ccnn1C1CCCCC1,0,0,0,0,0,0
CC(C)c1ccc(NC(=O)N(CCc2nc3ccccc3[nH]2)C2CCCC2)cc1,0,-,0,0,-,32
SMILES,Ecoli WT expand,Jurkat viability,Lung fibro prol,HUVEC inhibit,tolC growth inh,H69AR growth 86K
CCCCCn1c(N2CCC(Cc3ccccc3)CC2)nc2c1c(=O)[nH]c(=O)n2C,-,0,0,7.5,71,20
CCOC(=O)c1c(C)[nH]c(C(=O)COC(=O)c2oc3ccccc3c2C)c1C,0,-,0,0,-,0
Cc1ccc(NC(=O)N2CCCN(Cc3ccc(F)cc3)C2)cc1C,0,0,-,0,0,28.1
Clc1ccc(-c2onc3c2CCCC3)cc1,0,-,0,0,-,0
COc1cc(OC)cc(C(=O)NC2CCN(CC(=O)Nc3cccc4ccccc34)CC2)c1,-,-,0,0,-,38.8
CCC(C)c1ccc2oc(-c3ccc(NC(=O)Cn4cnc5c(=O)n(C)c(=O)n(C)c54)cc3)nc2c1 (centres undefined),0,0,34.1,0,0,24.8
COc1ccc(C(=O)COC(=O)CN2CC(=O)Oc3ccccc32)cc1Br,0,0,0,0,0,0
CCOc1ccc(Nc2oc(-c3ccccc3Cl)nc2C#N)cc1,0,-,0,0,-,0
C=CCSC(=C(C#N)C#N)c1cc2c([nH]1)CCCC2,0,-,7.4,16.9,-,1.3
O=C(C[n+]1ccc(C(=O)N/N=C/c2ccc(O)cc2)cc1)c1ccccc1,0,-,0,0,-,0
COc1ccccc1NC(=O)CN1CCN(C2c3ccccc3-c3ccccc32)CC1,0,0,0,0,0,38.1
CCOC(=O)C1=C(CNCc2ccc(C)cc2)NC(=O)NC1c1ccc(OC)cc1 (centres undefined),0,35,0,0,0,0
c1ccc2c(c1)[nH]c1c(N3CCC4(CC3)OCCO4)ncnc12,0,-,0,0,0,39
Cc1ccc(S(=O)(=O)/N=C(\CN2CCOCC2)N2CCCC2)cc1,0,0,0,0,0,0
COc1ccc(CCNC(=O)c2ccc(=O)[nH]n2)cc1OC,0,-,0,0,0,0
CCCCn1c(CNC(=O)CCC)nc2ccccc21,0,0,0,0,0,0
COC(=O)c1nn2c(C(F)(F)F)cc(-c3ccc(Br)o3)nc2c1Br,-,-,0,0,0,33
Cc1ccc2[nH]c(=O)c(CN(CCCN(C)C)C(=O)Nc3ccc(Cl)cc3)cc2c1,0,-,0,0,-,3.0
COc1ccc(N2CCN(CC(=O)Nc3cc(C)on3)CC2)cc1,0,0,0,0,0,0
COc1ccc(C2CC(=O)c3c(ccc4ccccc34)N2)cc1OC (centres undefined),0,-,-,-,-,-
N#CC1=C(SCC(=O)c2cc3ccccc3oc2=O)NC(=O)C(C#N)C12CCCC2 (centres undefined),0,0,0,0,61,0
O=C(O)c1ccccc1C(=O)N1CCN(c2cccc(Cl)c2)CC1,0,0,0,0,0,0
C=CCNC(=O)CCCCC(=O)NCC=C,0,0,0,0,0,32.4
C=C(C)COc1ccc(-c2[nH]ncc2Oc2ccccc2OCC)c(O)c1,0,0,0,27,100,-
N#Cc1ccc(Oc2nc(C(N)=O)cc(-c3ccccc3)n2)cc1,0,-,0,0,-,0
SMILES,Ecoli WT expand,Jurkat viability,Lung fibro prol,HUVEC inhibit,tolC growth inh,H69AR growth 86K
COc1cccc(Nc2nc(NCCO)c3ccccc3n2)c1,0,-,-,-,-,-
COc1ccc(CC(=O)n2nc(-c3ccc(Cl)cc3)nc2NCc2ccco2)cc1,0,-,0,0,-,30
COCCCNc1c2c3c(cccc3[nH]c1=O)C(=O)c1ccccc1-2,0,-,0,0,-,18
COc1ccc(OC)c(Nc2ncnc3c2cnn3-c2cccc(C)c2)c1,-,-,0,0,0,22.6
CCOC(=O)c1ccccc1NC(=O)c1ccccc1N(C)S(C)(=O)=O,0,0,0,0,0,0
CNCCCOc1ccc(C(C)(C)c2ccccc2)cc1,0,-,0,0,-,9.9
